The target in one test is α1/β2/γ2 GABAA receptors (Homo sapiens, UniProt P14867+P18507+P47870). In words: Whole-cell patch-clamp on CHO cells expressing heteromeric GABAA receptors. The class given is cell-based. Conditions: for decrease of currents induced by GABA (ramp protocol): 50 μM Azo-NZ1, 5 μM GABA, n = 5; for decrease of currents induced by GABA (ramp protocol) / decrease of amplitude of GABA-induced currents: visible light; for decrease of amplitude of GABA-induced currents: 70 μM Azo-NZ1, 5 μM GABA. A general note: Patch clamp records ionic current or voltage across a cell membrane.

The target of a further test is ρ1 GABAC receptors (Homo sapiens, UniProt P24046). In words: Whole-cell patch-clamp on CHO cells expressing homomeric ρ1 GABAC receptors. The class given is cell-based. Conditions: visible and UV light.
For a further test, the target named is ρ2 GABAC receptors (Homo sapiens, UniProt P28476). In words: Whole-cell patch-clamp on CHO cells expressing homomeric ρ2 GABAC receptors. The class given is cell-based. The gist of the method:
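ρ2 receptors were expressed in CHO-K1 cells by cDNA transfection with GFP; whole-cell recordings were made 24–72 hr later at 20–25°C using fast solution exchange. […] Test compound inhibition of GABA-evoked currents was measured at Vh −30 and +30 mV and normalised to the current just before compound application; mean ± SEM.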

The target of a further test is GABA ρ1 P2′S receptors (Homo sapiens, UniProt P24046, P315S). The test can be described thus: Whole-cell patch-clamp on CHO cells expressing mutant ρ1 P2′S receptors. The class given is cell-based. Conditions: 100 μM Azo-NZ1, 10 μM GABA, visible light.
A further test has as its target ρ2 mutant S2′G receptors (Homo sapiens, UniProt P28476, S295G). In words: Whole-cell patch-clamp on CHO cells expressing mutant ρ2 S2′G receptors. The class given is cell-based. The gist of the method:
(§1)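 CHO-K1 cells were transfected (Lipofectamine) with receptor subunit cDNA plus GFP; fluorescent cells were recorded whole-cell 24–72 hr later at 20–25°C. External HEPES-buffered saline at pH 7.4; KCl-based pipette solution at pH 7.3. Agonist and test compound were co-applied by a fast three-tube system at Vh −30/+30 mV or on a −60 to +60 mV ramp. UV came from a 365 nm LED (0.6 mW·mm−2). Cells with input resistance <150 MOhm or >30% run-down were excluded.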

The target in a further test is T1, α1 glycine receptors (Homo sapiens, UniProt P23415).
T1 sequence (P23415 29-457): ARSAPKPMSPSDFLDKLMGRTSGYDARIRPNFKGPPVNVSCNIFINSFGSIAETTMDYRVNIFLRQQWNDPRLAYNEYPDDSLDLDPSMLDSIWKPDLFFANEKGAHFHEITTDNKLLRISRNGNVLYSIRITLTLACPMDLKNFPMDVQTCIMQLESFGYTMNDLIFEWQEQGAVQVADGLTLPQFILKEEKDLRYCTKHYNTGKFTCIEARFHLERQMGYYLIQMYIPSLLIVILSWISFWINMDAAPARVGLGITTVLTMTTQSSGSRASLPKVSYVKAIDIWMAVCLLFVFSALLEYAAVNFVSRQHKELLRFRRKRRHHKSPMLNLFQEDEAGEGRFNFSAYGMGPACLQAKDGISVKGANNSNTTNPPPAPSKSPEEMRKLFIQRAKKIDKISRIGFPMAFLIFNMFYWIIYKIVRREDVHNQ
The test can be described thus: Whole-cell patch-clamp on CHO cells expressing α1 glycine receptors. It is filed as cell-based. As to conditions: 50 μM, glycine 30 μM, Vh −30 mV. The gist of the method: as §1

A further test deals with T2, α2 glycine receptors (Homo sapiens, UniProt P23416).
T2 sequence (P23416 28-452): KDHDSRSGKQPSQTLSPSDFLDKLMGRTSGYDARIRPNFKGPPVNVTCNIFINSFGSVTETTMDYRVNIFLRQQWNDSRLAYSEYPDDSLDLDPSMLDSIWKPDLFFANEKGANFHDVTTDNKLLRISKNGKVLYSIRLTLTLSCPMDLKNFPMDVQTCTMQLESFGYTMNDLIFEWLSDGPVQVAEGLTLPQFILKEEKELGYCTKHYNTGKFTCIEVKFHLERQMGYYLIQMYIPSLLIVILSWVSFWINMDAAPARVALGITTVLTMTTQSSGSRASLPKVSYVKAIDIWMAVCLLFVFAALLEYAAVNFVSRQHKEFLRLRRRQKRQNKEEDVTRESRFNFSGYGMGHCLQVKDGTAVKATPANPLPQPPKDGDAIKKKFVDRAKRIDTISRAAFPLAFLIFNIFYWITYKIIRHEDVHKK
The test can be described thus: Whole-cell patch-clamp on CHO cells expressing α2 glycine receptors. It is filed as cell-based. Conditions: 50 μM, glycine 30 μM, Vh −30 mV, n = 10. The gist of the method:
as §1

Another test concerns the target T3, 5‐HT3A receptors (Homo sapiens, UniProt P46098).
T3 sequence (P46098 24-478): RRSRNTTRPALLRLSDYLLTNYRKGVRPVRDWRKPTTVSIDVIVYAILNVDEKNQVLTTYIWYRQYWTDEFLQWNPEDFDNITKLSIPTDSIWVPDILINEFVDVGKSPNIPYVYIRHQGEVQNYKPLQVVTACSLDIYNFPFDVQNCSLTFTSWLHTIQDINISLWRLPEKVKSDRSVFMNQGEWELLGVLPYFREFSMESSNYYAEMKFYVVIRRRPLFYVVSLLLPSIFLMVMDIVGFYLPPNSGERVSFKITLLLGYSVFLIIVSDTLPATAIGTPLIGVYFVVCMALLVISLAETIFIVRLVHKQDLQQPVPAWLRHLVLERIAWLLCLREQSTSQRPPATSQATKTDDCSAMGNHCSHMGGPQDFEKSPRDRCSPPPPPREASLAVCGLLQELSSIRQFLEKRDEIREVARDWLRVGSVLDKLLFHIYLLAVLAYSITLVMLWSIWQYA
The test can be described thus: Whole-cell patch-clamp on CHO cells expressing homomeric 5HT3A receptors. As to conditions: trans or cis‐configuration. The class given is cell-based. The gist of the method: as §1

The subject of test [1] is GABAergic eIPSCs in dentate gyrus granule cells. In words: Evoked GABAergic postsynaptic currents. The class given is cell-based, mice. As to conditions: for suppression of eIPSCs amplitude to: n = 5. The gist of the method: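 Hippocampal slices (coronal) from 3–4-week-old ICR outbred mice of both sexes, recovered ≥1 hr at room temperature and superfused with oxygenated aCSF at 32–34°C. Whole-cell recordings from dentate granule cells at Vh 0 mV. eIPSCs were evoked every 10 s from a theta-glass electrode placed 100–200 μm away. Protocol: 20–30 control events, then test compound in aCSF for 5–10 min, perfusate illuminated at 365 nm then 455 nm for 3–5 min each.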

α1/β2/γ2 GABAA receptors, sequence (P14867 28-456): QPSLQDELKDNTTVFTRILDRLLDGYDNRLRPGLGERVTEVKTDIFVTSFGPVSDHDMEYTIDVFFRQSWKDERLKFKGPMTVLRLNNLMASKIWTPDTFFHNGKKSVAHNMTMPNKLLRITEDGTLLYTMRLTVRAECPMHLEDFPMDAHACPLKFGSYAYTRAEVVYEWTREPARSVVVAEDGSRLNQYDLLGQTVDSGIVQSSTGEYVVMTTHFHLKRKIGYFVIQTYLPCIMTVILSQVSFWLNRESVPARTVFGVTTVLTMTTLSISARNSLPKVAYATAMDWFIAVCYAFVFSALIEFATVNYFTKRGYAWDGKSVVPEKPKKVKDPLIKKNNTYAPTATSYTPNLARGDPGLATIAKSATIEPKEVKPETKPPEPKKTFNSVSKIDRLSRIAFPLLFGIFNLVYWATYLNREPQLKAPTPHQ
α1/β2/γ2 GABAA receptors, sequence (P47870 25-512 limits assumed): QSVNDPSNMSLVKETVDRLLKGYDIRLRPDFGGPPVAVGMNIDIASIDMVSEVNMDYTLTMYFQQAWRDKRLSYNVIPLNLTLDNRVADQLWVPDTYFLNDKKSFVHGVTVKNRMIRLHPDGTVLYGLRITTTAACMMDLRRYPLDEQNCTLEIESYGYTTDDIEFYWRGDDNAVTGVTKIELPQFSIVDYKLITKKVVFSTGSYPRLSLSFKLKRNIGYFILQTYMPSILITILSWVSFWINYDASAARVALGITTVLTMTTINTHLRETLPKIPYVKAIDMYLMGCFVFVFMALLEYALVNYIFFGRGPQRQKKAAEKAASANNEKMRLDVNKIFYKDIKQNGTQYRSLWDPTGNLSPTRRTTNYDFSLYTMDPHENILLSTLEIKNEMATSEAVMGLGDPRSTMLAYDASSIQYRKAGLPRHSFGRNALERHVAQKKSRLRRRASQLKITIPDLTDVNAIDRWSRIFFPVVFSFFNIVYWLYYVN
α1/β2/γ2 GABAA receptors, sequence (P18507 40-467 isoform P18507-1 limits assumed): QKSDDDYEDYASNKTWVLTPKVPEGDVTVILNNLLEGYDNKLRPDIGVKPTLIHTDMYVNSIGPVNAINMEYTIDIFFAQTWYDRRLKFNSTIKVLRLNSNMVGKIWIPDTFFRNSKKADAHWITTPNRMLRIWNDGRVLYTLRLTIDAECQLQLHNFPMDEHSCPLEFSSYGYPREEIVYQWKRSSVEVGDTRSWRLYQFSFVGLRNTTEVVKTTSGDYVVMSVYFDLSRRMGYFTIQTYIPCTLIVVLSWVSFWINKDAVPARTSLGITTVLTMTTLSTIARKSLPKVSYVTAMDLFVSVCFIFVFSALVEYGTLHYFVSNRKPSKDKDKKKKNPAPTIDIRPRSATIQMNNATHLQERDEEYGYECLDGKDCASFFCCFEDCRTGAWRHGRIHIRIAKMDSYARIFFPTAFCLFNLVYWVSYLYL
ρ2 mutant S2′G receptors, sequence (P28476 21-465 S295G): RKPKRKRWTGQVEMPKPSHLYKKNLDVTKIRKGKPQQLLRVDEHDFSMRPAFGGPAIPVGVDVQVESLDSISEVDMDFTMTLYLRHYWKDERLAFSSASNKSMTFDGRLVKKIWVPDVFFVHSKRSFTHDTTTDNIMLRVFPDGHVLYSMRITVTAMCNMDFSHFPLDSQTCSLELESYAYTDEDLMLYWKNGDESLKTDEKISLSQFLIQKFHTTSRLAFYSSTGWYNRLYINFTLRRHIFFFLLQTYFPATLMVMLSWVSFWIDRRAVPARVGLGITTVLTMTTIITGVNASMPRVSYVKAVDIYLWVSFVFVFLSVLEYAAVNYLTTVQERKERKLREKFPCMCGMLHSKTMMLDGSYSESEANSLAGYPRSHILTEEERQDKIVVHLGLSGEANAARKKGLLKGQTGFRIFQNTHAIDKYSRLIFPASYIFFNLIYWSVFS
ρ2 GABAC receptors, sequence (P28476 21-465): as the sequence (P28476 21-465 S295G) above, with G275S counted along it
GABA ρ1 P2′S receptors, sequence (P24046 22-479 P315S): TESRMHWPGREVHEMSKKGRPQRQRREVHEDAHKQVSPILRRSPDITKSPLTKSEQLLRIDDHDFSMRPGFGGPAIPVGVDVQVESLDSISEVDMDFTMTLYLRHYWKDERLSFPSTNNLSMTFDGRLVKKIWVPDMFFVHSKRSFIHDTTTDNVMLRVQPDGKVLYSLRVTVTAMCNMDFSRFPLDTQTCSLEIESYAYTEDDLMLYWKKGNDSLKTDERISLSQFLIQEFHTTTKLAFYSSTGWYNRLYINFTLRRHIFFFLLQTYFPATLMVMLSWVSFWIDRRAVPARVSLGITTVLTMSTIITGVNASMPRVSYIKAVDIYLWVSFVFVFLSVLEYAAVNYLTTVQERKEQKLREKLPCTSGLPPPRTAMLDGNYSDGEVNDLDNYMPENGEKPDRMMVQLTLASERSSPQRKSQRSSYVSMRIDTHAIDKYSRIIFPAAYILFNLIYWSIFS
ρ1 GABAC receptors, sequence (P24046 22-479): as the sequence (P24046 22-479 P315S) above, with S294P counted along it

As for `CN1C(=O)CN=C(c2ccccc2)c2cc(Cl)ccc21` [Diazepam, diazepam, reference compound], the “effect on GABA-induced current amplitude” value on α1/β2/γ2 GABAA receptors (diazepam 10 μM co-applied with non-saturating GABA (5 μM), Vh −30 mV) is recorded as “increase in the current amplitude”.

A word on the IC50: it is the concentration needed to halve the response being measured. Take `O=C1CN=C(c2ccccc2)c2cc(/N=N/c3ccc(S(=O)(=O)O)cc3)ccc2N1` [Azo‐NZ1, (E)‐4‐((2‐oxo‐5‐phenyl‐2,3‐dihydro‐1H‐benzo[e][1,4]diazepin‐7‐yl)diazenyl)benzenesulfonic acid]: the figures for the IC50 against α1/β2/γ2 GABAA receptors and against ρ2 GABAC receptors were 67 ± 5 µM and 128 ± 25 µM, respectively. Moreover, the figures for the “decrease of currents induced by GABA (ramp protocol)” value at α1/β2/γ2 GABAA receptors (+60 mV) and at α1/β2/γ2 GABAA receptors (−60 mV) were 76 ± 5% and 40 ± 4%, respectively. The “effect at saturating GABA compared with 5 μM GABA” value at α1/β2/γ2 GABAA receptors (50 μM Azo-NZ1 co-applied with 300 μM GABA, Vhold −30 mV) is recorded as “even stronger inhibitory effect”. Also, the results for the “decrease of amplitude of GABA-induced currents” value at α1/β2/γ2 GABAA receptors (+30 mV) and at α1/β2/γ2 GABAA receptors (−30 mV) were 78% and 51%, respectively. The “effect on GABA-induced currents” value at α1/β2/γ2 GABAA receptors (Azo-NZ1 0.5–1 μM, 5 μM GABA) was “did not produce effect”; at GABA ρ1 P2′S receptors it was “inhibited currents”. Moreover, the “effect on receptor activity” value on ρ1 GABAC receptors was “did not alter the activity”. For the same compound, the UV effect result at ρ2 mutant S2′G receptors (UV illumination in presence of Azo-NZ1) is “virtually absent”. Further, on ρ2 mutant S2′G receptors (upon application of Azo-NZ1, n = 5), the “decrease of current amplitude” value is listed as 14 ± 2%. Further, the “current amplitude reduced to” value at α1 glycine receptors (UV illumination) is 73 ± 2%; on α1 glycine receptors (visible light (trans), n = 4) it was 86 ± 3%. Further, at α2 glycine receptors (UV illumination), the “current amplitude under UV illumination” value was found to be 95 ± 7%. Also, on α2 glycine receptors (visible light), the “current amplitude decreased to” value was found to be 23 ± 3%. Further, the “interaction with 5‐HT3A receptors” value at 5‐HT3A receptors is given as “did not interact in a specific manner”. Besides, the “suppression of eIPSCs amplitude to” value in test [1] (100 μM Azo-NZ1, blue light, Vh 0 mV) came out at 58.6 ± 3.3%; in test [1] (200 μM Azo-NZ1, blue light, Vh 0 mV), 25.2 ± 6.0%. In [1] (single neuron, 100 μM Azo-NZ1, Vh 0 mV, control aCSF 156.9 ± 4.5 pA), the “amplitude of eIPSCs” value stood at 100.6 ± 3.2 pA.

For `CN1CCc2cc3c(cc2[C@H]1[C@@H]1OC(=O)c2c1ccc1c2OCO1)OCO3` [Bicuculline, bicuculline, reference compound], the “effect on eIPSCs” value in test [1] (bicuculline 10 μM, Vh 0 mV) is “complete inhibition”.
